# Screens (PubChem)
# Compounds with a hit are over-represented: about 1.8% of the library has one in this group of screens.
# CHRM4 antagonist – blocks acetylcholine activation of human M4 receptor; CHO-hM4 cells, ACh EC80, Fluo-8 calcium fluorescence; inhibition, % at 3 µM; actives 0.73% (n = 360,000); AID 624125;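 active = inhibition above its plate's cutoff, the mean inhibition of sample wells plus 3 SD, cut at about 27% in these data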;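 also: 0% = acetylcholine EC80 with DMSO and 100% = DMSO without agonist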
# CHRM5 PAM – positive allosteric modulators of human muscarinic M5 receptor; P08912; CHO-K1 hM5, Fluo-8 calcium, ACh EC20 PAM; 0% = ACh EC20, 100% = ACh EC100; activation, % at 3 µM; actives 0.3% (n = 360,000);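 active = activation above the run cutoff, the mean activation of all test compounds plus 3 SD, cut at about 18% in these data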
# Target sequence (P08912 whole entry, looked up): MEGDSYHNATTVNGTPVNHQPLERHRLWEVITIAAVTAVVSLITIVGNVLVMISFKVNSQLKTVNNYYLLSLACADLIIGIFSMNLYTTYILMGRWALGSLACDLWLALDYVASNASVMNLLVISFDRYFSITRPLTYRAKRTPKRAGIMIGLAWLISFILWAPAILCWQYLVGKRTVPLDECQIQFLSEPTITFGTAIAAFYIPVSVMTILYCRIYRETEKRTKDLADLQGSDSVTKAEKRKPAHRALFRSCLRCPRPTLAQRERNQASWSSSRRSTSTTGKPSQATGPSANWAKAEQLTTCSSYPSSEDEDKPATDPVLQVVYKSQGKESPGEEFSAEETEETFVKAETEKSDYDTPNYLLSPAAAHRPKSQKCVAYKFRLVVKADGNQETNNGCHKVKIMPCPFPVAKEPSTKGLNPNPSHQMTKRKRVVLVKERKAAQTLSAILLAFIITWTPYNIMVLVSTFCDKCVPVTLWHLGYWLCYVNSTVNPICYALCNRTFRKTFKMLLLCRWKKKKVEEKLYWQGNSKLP
#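 Replicates: One well per compound, no replicates | System: Human M5 receptor in CHO-K1 cells | Benchmarks: Low control EC20 acetylcholine (0%), high control EC100 acetylcholine (100%) | Probe or stimulus: Acetylcholine, EC20 level | Times: Fluo-8 loading 80 min at 37 °C plus 30 min room temperature | Signal: Intracellular calcium via Fluo-8 fluorescence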
# CHRM5 agonist – CHRM5 agonism in calcium assay; CHO-K1 hM5 cells, Fluo-8 calcium fluorescence; 0% DMSO wells, 100% maximal acetylcholine response; activation, % at 3 µM; actives 0.19% (n = 360,000); AID 624037;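 active = activation above the run's mean over test compounds plus 3 SD, cut at about 23% in these data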;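 also: signal is peak over basal fluorescence ratio across the kinetic read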
# CHRM4 PAM – positive allosteric modulators of human muscarinic M4 receptor; P08173; CHO-K1 hM4/Gqi5, Fluo-8 calcium fluorescence, ACh EC20; 0% = ACh EC20, 100% = maximal ACh; activation, % at 3 µM; actives 0.4% (n = 360,000); AID 624126;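 active = activation above its plate's cutoff, the mean activation of sample wells plus 3 SD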
# M5 antag – antagonists of human muscarinic M5 receptor (CHRM5); P08912; CHO-hM5 cells, Fluo-8 calcium fluorescence, ACh EC80; inhibition, % at 3 µM; actives 0.59% (n = 360,000); AID 624040;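 active = inhibition above a per-plate cutoff, the mean of that plate's test compounds plus 3 SD, cut at about 27% in these data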;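 also: 0% = acetylcholine EC80 with DMSO and 100% = DMSO without agonist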
# M4 ag – CHRM4 agonism in calcium assay; P08173; AID 624127; activation, % at 3 µM; CHO-K1 hM4/Gqi5, Fluo-8 calcium fluorescence; vehicle 0%, full acetylcholine response 100%; actives 0.14% (n = 360,000);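 active = activation above the run mean over all test wells plus 3 SD, cut at about 32% in these data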;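 also: peak over basal fluorescence ratio per well then scaled between controls; 0% = DMSO wells and 100% = acetylcholine at EC100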
# Numbers without * were called inactive.
SMILES,CHRM4 antagonist,CHRM5 PAM,CHRM5 agonist,CHRM4 PAM,M5 antag,M4 ag
NS(=O)(=O)c1ccc(NC(=O)CCC(=O)c2cccs2)cc1,-12,0,-2,-4,2,1
CCc1nc2c(OCc3ccc(C(=O)N(C)C)cc3)cccn2c1N(C)C(=O)c1ccc(C)cc1,-2,-1,-1,-2,-1,1
Cn1cnc(S(=O)(=O)Nc2ccc(C(F)(F)F)cc2)c1,-11,-4,-2,4,2,1
CN(C)Cc1cc(C(C)(C)c2ccccc2)ccc1O,2,-38,-11,-9,29*,4
COc1ncnc2c1cnn2-c1ccccc1,-16,4,0,27*,-8,1
CC(SCC(=O)Nc1ccc(F)cc1)c1nc2ccccc2c(=O)[nH]1 (stereo not drawn),-11,22*,0,11,-14,2
O=C(NCc1ccccc1)C(c1ccccc1F)n1c(=O)c(-c2ccco2)nc2ccccc21 (stereo not drawn),6,-4,3,0,10,7
CCn1nc(C(=O)OCC(=O)c2ccc(F)cc2)c2ccccc2c1=O,-8,-4,-5,28*,-7,7
CC(=O)Nc1cc(-c2ccc(CO)cc2)cn2c(-c3ccc(F)cc3)cnc12,-3,-3,0,0,6,9
Cc1ccc(Cl)cc1N1CCN(C(=O)C2CCN(S(=O)(=O)c3cccnc3)CC2)CC1,7,-10,9,0,11,17
CCCCNC(=O)c1ccc(SCC(=O)N(CC)CC)c([N+](=O)[O-])c1,-13,19*,6,4,-12,1
O=P(O)(Cc1ccccc1)c1ccccc1,-1,1,-1,5,-5,0
CC(C)Nc1ccc(C(CC(N)=O)NC(=O)c2ccccc2)cc1[N+](=O)[O-] (stereo not drawn),4,1,2,-4,-5,1
COc1ccc(/C=C/C(=O)O)cc1S(=O)(=O)NCc1ccco1,2,25*,8,0,-1,0
CN1CCC(OC(c2ccccc2)c2ccccc2)CC1,80*,-19,-2,-17,96*,1
CC(=O)N1c2ccccc2NC2=C(C(=O)CCC2)C1c1ccco1 (stereo not drawn),-9,21*,8,19,11,1
COc1ccc2nc(NC(=O)Nc3ccccc3)sc2c1,43*,-13,7,-18,5,18
Cc1cc(=O)oc2cc(OCC(=O)NC3(C#N)CCCCC3)ccc12,-11,-1,1,4,-1,1
Cc1ccc(S(=O)(=O)N(C)C)cc1NC(=O)COC(=O)Cc1cccs1,-3,3,-2,3,10,1
CCOC(=O)c1c(NC(=O)CN2C(=O)NC(C)(c3ccc(OC(F)F)cc3)C2=O)sc(C)c1C (stereo not drawn),18,4,15,6,17,18
Fc1c(F)c(F)c(/C=N/NC(=S)Nc2cccnc2)c(F)c1F,-9,7,-2,19*,-6,3
CC(=O)c1cccc2c(O)c(C3=Nc4ccccc4C3=O)[nH]c12,11,9,-2,25*,-8,2
CSCCC(NC(=O)OC(C)(C)C)C(=O)NC(CC(C)C)C(N)=O (stereo not drawn),3,11,2,36*,3,3
CC1CCCCC1NC(=O)c1cccc(S(=O)(=O)N2CCN(Cc3ccccc3)CC2)c1 (stereo not drawn),14,-6,2,-8,-3,7
Cc1cc(C)n2nc(-c3ccc(Br)cc3)cc2n1,1,0,-2,18*,-1,2
C[C@@H]1CCCCO[C@@H](CN(C)S(=O)(=O)c2ccc(Cl)cc2)[C@@H](C)CN([C@H](C)CO)C(=O)c2cc(N(C)C)ccc2O1,-22,5,-1,18*,1,0
CCN1/C(=C/c2cc[n+](CCCS(=O)(=O)[O-])c3ccccc23)Sc2ccccc21,2,5,-1,1,0,0
